High-throughput results deposited in PubChem BioAssay by Johns Hopkins Ion Channel Center.
Shown are actives, neighbours in structure and some others; about 3.7% of the full set was active somewhere.
Kir21 inh: inhibitors of mouse Kir2.1 inward-rectifier potassium channel. HEK293-Kir2.1, FluxOR thallium flux fluorescence; active compounds read low. Inward rectifier potassium channel 2 (Mus musculus), P35561. 0.85% of 310,000 active. AID 1672, 2009. B-score at 10 µM;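 active = fluorescence ratio B-score at or below minus 3 SD of library scores, with starting-brightness B-score within 2 SD, cut at about -4.2 in these data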;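 note: channel flux triggered by added potassium and thallium sulfate stimulus; B-score of peak minus minimum fluorescence over baseline after thallium stimulus; more negative B-score means stronger Kir2.1 block with less thallium influx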
KCNK9 inh: KCNK9 potassium channel inhibitors, primary screen, HEK293 cells, thallium flux. 1.2% of 310,000 active. B-score at 10 µM. AID 488922, 2010. FluxOR thallium flux fluorescence; active compounds read low. Potassium channel subfamily K member 9 (Homo sapiens), Q9NPC2;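 active = ratio B-score over 3 SD below the library mean, with starting fluorescence within 5 SD of its mean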;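 note: negative B-score means less thallium flux so channel inhibition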
Target sequence (Q9NPC2 whole entry, looked up): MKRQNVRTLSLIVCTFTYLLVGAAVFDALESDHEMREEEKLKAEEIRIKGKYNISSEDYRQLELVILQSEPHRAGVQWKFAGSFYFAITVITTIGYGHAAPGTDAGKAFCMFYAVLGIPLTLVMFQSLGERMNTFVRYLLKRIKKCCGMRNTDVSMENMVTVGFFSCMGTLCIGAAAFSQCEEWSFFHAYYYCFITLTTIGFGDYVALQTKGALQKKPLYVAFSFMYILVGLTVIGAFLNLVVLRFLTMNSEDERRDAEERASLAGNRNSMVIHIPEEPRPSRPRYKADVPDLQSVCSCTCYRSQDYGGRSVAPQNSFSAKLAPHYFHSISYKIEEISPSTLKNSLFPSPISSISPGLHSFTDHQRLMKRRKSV
KCNQ1 block: inhibitors of human KCNQ1 channel, primary screen, cell-based, thallium flux, high-throughput | Potassium voltage-gated channel subfamily KQT member 1 (Homo sapiens), P51787 | CHO-K1 KCNQ1, FluxOR thallium flux fluorescence; active compounds read high | AID 2642, 2010 | 1.3% of 310,000 active | B-score at 10 µM;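 active = compounds whose thallium flux B-score, printed positive for inhibition, exceeds three library SD while starting fluorescence stays within three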;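 note: channel opened by potassium depolarization with thallium stimulus after 20 min compound exposure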
hERG rescue: hERG rescue from dofetilide block, primary screen, cell-based, CHO-hERG, FluxOR thallium flux, dofetilide IC70; Voltage-gated inwardly rectifying potassium channel KCNH2 (Homo sapiens), Q12809; dofetilide IC70 present; activation (rescue from dofetilide block), less the hit threshold, % at 10 µM; 0.51% of 310,000 active;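 active = activation above the mean of controls blocked by dofetilide plus 5 SD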;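 note: thallium influx through hERG after potassium depolarization seen as dye fluorescence rise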
KCNK3 inh: human KCNK3 channel inhibitors, primary screen, CHO cells, FluxOR thallium flux, B-score. 0.84% of 340,000 active. FluxOR fluorescence; active compounds read low. Potassium channel subfamily K member 3 (Homo sapiens), O14649. AID 602410, 2012. B-score at 10 µM;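 active = B-score under library mean minus 4 SD, starting fluorescence ratio at most library mean plus 5 SD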;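 note: more negative B-score means stronger inhibition of thallium flux through KCNK3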
KCNQ1 act: potentiators or activators of KCNQ1 channel, primary screen, cell-based, thallium flux, high-throughput. CHO-K1 KCNQ1, thallium flux FluxOR fluorescence; active compounds read high. B-score at 10 µM. 0.35% of 310,000 active;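 active = fluorescence ratio B-score, a plate-corrected score, at least three library SD, with initial intensity B-score within 5 SD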
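System: CHO-K1 cells stably expressing KCNQ1 / Medium: assay buffer for compound exposure, DMSO matched across wells / Reagent: thallium- and potassium-containing depolarizing buffer / Compound: one concentration, matched DMSO / Incubation: 20 min compound pretreatment at room temperature / Measured by: kinetic FluxOR fluorescence, 10 s baseline plus 110 s post-stimulus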
KCNK9 inh conf: KCNK9 potassium channel inhibitors, confirmation, HEK293 cells, thallium flux, duplicate; shares compounds with KCNK9 inh; FluxOR thallium flux fluorescence; inhibition, % at 10 µM; 43% of 4,900 active; AID 492992, 2010;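 active = thallium signal inhibited by more than 5 SD of the compound-free buffer control wells, on both duplicate plates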;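 note: 0% = assay buffer control wells without compound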
Kir2-1 spec: mouse Kir2.1 channel inhibition, confirmation, selectivity assay for KCNK9 modulator project, cell-based, HEK293, thallium flux | shares compounds with KCNK9 inh | Kir2.1 cells, FluxOR thallium flux fluorescence | inhibition, % at 10 µM | 4% of 4,900 active | AID 492993, 2010;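 active = thallium signal drop more than 5 SD beyond the mean of the no-compound control wells, seen in both duplicate plates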;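 note: signal is fluorescence rise after thallium addition divided by baseline fluorescence; plate controls were assay buffer only for no effect and full block by chlorpromazine control for full effect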
HEK293 Tl ctr: thallium flux in non-induced HEK293 cells, confirmation, counter-screen for KCNK9 inhibitor project, cell-based, second counter screen, non-induced KCNK9-HEK293; AID 492997, 2010; shares compounds with KCNK9 inh; 40% of 4,900 active; FluxOR thallium flux; inhibition, % at 10 µM;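 active = thallium signal drop beyond 5 SD of the untreated control mean, on both duplicate plates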;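 note: plate controls were buffer only IC0 wells for no effect and SID17386958 at its maximal inhibitory level for full effect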
* = called active by the depositor; i = inactive; . = no result shown.

SMILES | Kir21 inh | KCNK9 inh | KCNQ1 block | hERG rescue | KCNK3 inh | KCNQ1 act | KCNK9 inh conf | Kir2-1 spec | HEK293 Tl ctr
COc1cc(OCc2ccccc2)c(C(=O)/C=C/c2ccc3c(c2)OCO3)c(OC)c1OC | -1.1 | -8.9* | i | -6 | i | i | i | i | 35%*
Cc1nn(-c2nc3ccccc3[nH]2)c(=O)c2ccccc12 | -0.49 | i | i | -4 | i | i | . | . | .
Cc1cccc(NC(=O)c2ccccn2)c1C | -0.37 | i | i | -7 | i | i | . | . | .
COc1ccc(N2CCN(c3oc(-c4ccco4)nc3C#N)CC2)cc1 | -1.3 | i | i | -12 | i | i | . | . | .
CCn1c(N)cc(=O)[nH]c1=S | . | . | . | . | i | . | . | . | .
O=C(Nc1cnn(Cc2ccc(F)cc2)c1)c1cnn2c(C(F)F)cc(-c3ccccc3)nc12 | -0.46 | -13* | i | -10 | i | i | 50%* | i | 36%*
CCC1=C/C(=C/c2sc3ccccc3[n+]2CC)CC(C)(C)C1 | 1.1 | i | i | -20 | i | i | . | . | .
Cc1ccc(S(=O)(=O)NN2C(=O)/C(=C/c3ccc(F)cc3)SC2=S)cc1 | 2.4 | i | i | -2 | i | i | . | . | .
CC(C)c1nc(C(=O)N2CCCC(N3CCN(c4cccc(Cl)c4)CC3)C2)cs1 (stereo not given) | -0.65 | i | i | -7 | i | i | i | i | i
Cc1ccc(CN2CCN(/N=C\C(Br)=C\c3ccccc3)CC2)cc1 | -0.06 | i | i | -1 | i | i | i | i | i
O=C1C(Cl)=C(N2CCN(Cc3ccccc3)CC2)C(=O)N1Cc1ccccc1 | 0.16 | i | i | -3 | i | i | i | i | i
O=S(=O)(/N=C(\Sc1ccc(Cl)cc1)c1ccccc1)c1ccccc1 | -2.1 | i | i | -23 | i | i | . | . | .
COc1ccc(CN(CCC(c2ccccc2)c2ccc(OC(C)C)cc2)C(=O)CCl)cc1OC (stereo not given) | 0.23 | i | i | -5 | i | i | . | . | .
O=[N+]([O-])c1ccc2nnn(O)c2c1 | -0.24 | i | i | -6 | i | i | . | . | .
CCCCCc1ccc(OCCOCCn2c[n+](C)c3ccccc32)c(CCCCC)c1 | -15 | -8.4* | 7* | -29 | i | i | 53%* | 61%* | i
Cc1[nH]n(-c2ccccc2)c(=O)c1N=Nc1ccc2c(c1)OCO2 | 1.4 | i | i | -11 | i | i | . | . | .
Cc1cc(Cl)ccc1OCC(=O)N/N=C/c1ccncc1 | -0.07 | i | i | -6 | i | i | . | . | .
N/C(Cc1ccc(Cl)c(Cl)c1)=N\OC(=O)c1ccc(Br)o1 | 0.07 | i | i | -12 | i | i | . | . | .
CC#C[C@@H](CC)c1ccc2ccn(C)c2c1 | . | . | . | . | i | . | . | . | .
COc1ccc(CN(C)C(=O)c2ccc(Oc3ccccc3)cc2)cc1F | 0.98 | i | i | -13 | i | i | . | . | .
NC(=O)C(c1ccc(Cl)cc1)c1ncc(C(F)(F)F)cc1Cl (stereo not given) | -0.56 | i | i | -11 | i | i | . | . | .
O=C(COC(=O)c1ccc(O)cc1)NCC1COc2ccccc2O1 (stereo not given) | . | . | . | . | i | . | . | . | .
Cc1ccc(C(=O)NCCn2ccc3ccccc32)cc1[N+](=O)[O-] | 0.81 | i | i | -21 | i | i | i | i | i
Cc1cccc(-c2cnn(-c3ccccc3)c2N)c1 | 1.4 | i | i | -5 | i | i | . | . | .
C/C(=N\NC(=S)NCCc1ccccc1)c1cccs1 | -0.52 | i | i | 4 | i | i | i | i | i
SMILES | Kir21 inh | KCNK9 inh | KCNQ1 block | hERG rescue | KCNK3 inh | KCNQ1 act | KCNK9 inh conf | Kir2-1 spec | HEK293 Tl ctr
CCCCCCc1cc2cc(C(=O)NC)c(=N)oc2cc1O | -13 | i | i | -24 | i | i | . | . | .
O=C(CN1C(=O)C2CC=CCC2C1=O)Nc1nc(-c2ccc(F)c(F)c2)cs1 (stereo not given) | . | . | . | . | i | . | . | . | .
FC(F)(F)c1nnc(-c2ccccc2)nc1Sc1ccc(Cl)cc1 | 1.5 | i | i | -18 | i | i | i | i | i
CN(CCc1ccccc1)C(=O)c1cccc(NC(=O)Cc2cccc(NC(=O)C3CCCN(C(=O)C4CCCC4)C3)c2)c1 (stereo not given) | . | . | . | . | i | . | . | . | .
CC1=C(C(=O)Nc2ccccc2)C(c2ccco2)NC(=S)N1 (stereo not given) | -0.73 | i | i | -6 | i | i | . | . | .
O=C(Nc1ccc(N2CCOCC2)cc1N1CCOCC1)c1ccccc1 | . | . | . | . | i | . | . | . | .
Cc1sc2nc(SCc3nc4ccccc4[nH]3)n(Cc3ccco3)c(=O)c2c1C | 1.4 | -8.3* | i | -9 | i | i | 26%* | i | 32%*
O=[N+]([O-])c1cc(C(F)(F)F)ccc1NCCCCNS(=O)(=O)c1ccc(Cl)cc1 | -0.22 | i | i | -9 | i | i | . | . | .
COc1ccccc1-n1c(SC)nc2c(sc(=S)n2-c2ccccc2)c1=O | -0.75 | i | i | -9 | i | i | . | . | .
